The subject of data set [1] is K562. Briefly: Antiproliferative activity against human K562 cells assessed as inhibition of cell survival after 72 hrs by MTT assay. The class given is functional, cell-based. The conditions noted are these: K562, 72 h. In outline:
(§1)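 Each of the three leukemia lines (K562, HL60, KG1a) was incubated with the compounds for 72 h. The survival rate was then read by MTT viability assay, with imatinib run as the positive control. Inhibitory activity is reported as IC50 in μM.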

Data set [2] can be described thus: Antiproliferative activity against human HL60 cells assessed as inhibition of cell survival after 72 hrs by MTT assay. The class given is functional, cell-based. The conditions noted are these: HL-60, 72 h. Put shortly: as §1
Data set [3] is described as follows: Antiproliferative activity against human KG1a cells assessed as inhibition of cell survival after 72 hrs by MTT assay. As to conditions: KG-1a. The class given is functional, cell-based. Put shortly: as §1
The nature of data set [4]: Potency index, ratio of imatinib IC50 to compound IC50 for antiproliferative activity against human KG1a cells. The format is functional.
Data set [5] is described as follows: Cytotoxicity against human 293T cells assessed as growth inhibition. The format is cell-based, HEK-293T.
Data set [6] concerns K562. Put plainly: Antiproliferative activity against human K562 cells assessed as reduction in cell viability after 72 hrs by resazurin assay. The conditions noted are these: K562, 72 h. The format is functional, cell-based.

Structures are written as SMILES.

Regarding `Cc1ccc(-n2cc(-c3ccc(C)c(C(F)(F)F)c3)nn2)cc1Nc1nccc(-c2cccnc2)n1`, the IC50 (in the data set with K562 [1]; in data set [2]; in data set [3]) was more than 30 µM each time.
For `Cc1ccc(-c2cn(-c3ccccc3N3CCOCC3)nn2)cc1Nc1nccc(-c2cccnc2)n1`, the IC50 was 5.86 µM in the data set on K562 [1], 1.49 µM in data set [2] and 0.44 µM in data set [3]. The “Ratio IC50” value in data set [4] amounted to 30.
On to `Cc1ccc(-c2nnc(-c3ccc(CN4CCN(CCN=C=S)CC4)cc3)o2)cc1Nc1nccc(-c2cccnc2)n1`, for which the figures for the IC50 (in the data set with K562 [1]; in data set [2]; in data set [3]) were 0.92 µM, 0.29 µM and 0.37 µM, respectively.
For `Cc1ccc(-c2cn(-c3ccc(CN4CCN(C)CC4)c(C(F)(F)F)c3)nn2)cc1Nc1nccc(-c2cccnc2)n1`, the half-maximal inhibitory concentration (IC50) came out at 0.03 µM in the data set on K562 [1], 0.02 µM in data set [2] and 1.04 µM in data set [3]. In data set [5], the CC50 worked out at 2.66 µM.
Consider `Cc1ccc(-n2cc(C(C)O)nn2)cc1Nc1nccc(-c2cccnc2)n1` (stereo not drawn), for which the values for the IC50 (in the data set on K562 [1]; in data set [2]; in data set [3]) were 15.3 µM, 25.5 µM and 12.7 µM, respectively.
Consider `COc1ccc(-c2cn(-c3ccc(C)c(Nc4nccc(-c5cccnc5)n4)c3)nn2)cc1C(F)(F)F`, for which the values for the IC50 (in the data set with K562 [1]; in data set [2]; in data set [3]) were 11.2 µM, 21.2 µM and 30 µM, respectively.
For `Cc1ccc(-c2nnc(-c3ccc(CN4CCN(C)CC4)c(C(F)(F)F)c3)o2)cc1Nc1nccc(-c2cccnc2)n1`, the IC50 came to 0.51 µM in the data set on K562 [1], 0.05 µM in data set [2] and 0.58 µM in data set [3]. Besides, the “Ratio IC50” value in data set [4] is listed as 30. Moreover, the CC50 in data set [5] amounted to 2.17 µM.
With `Cc1ccc(-n2cc(-c3cc(C(F)(F)F)cc(C(F)(F)F)c3)nn2)cc1Nc1nccc(-c2cccnc2)n1`, the IC50 in the data set on K562 [1] was found to be 2.65 µM; in data set [2] it was 1.6 µM; in data set [3] it was 9.93 µM.
On to `Cc1ccc(-c2nnc(-c3cc(C(F)(F)F)cc(C(F)(F)F)c3)o2)cc1Nc1nccc(-c2cccnc2)n1`, for which the IC50 (in the data set with K562 [1]; in data set [2]; in data set [3]) was more than 30 µM each time.
Consider `Cc1ccc(-c2nnc(-c3ccc(CN4CCN(CCN=C=S)CC4)c(C(F)(F)F)c3)o2)cc1Nc1nccc(-c2cccnc2)n1`, for which the 50% inhibitory concentration (IC50) in the data set with K562 [1] was determined as 0.5 µM; in data set [2] it was 0.07 µM; in data set [3], 0.94 µM.
Turning to `Cc1ccc(-c2cn(-c3ccc(CN4CCCC4)cc3)nn2)cc1Nc1nccc(-c2cccnc2)n1`, the IC50 is 3.89 µM in the data set on K562 [1], 1.57 µM in data set [2] and 5.42 µM in data set [3].
In the case of `Cc1ccc(-c2cn(-c3ccc(CN4CCOCC4)cc3)nn2)cc1Nc1nccc(-c2cccnc2)n1`, the IC50 was found to be 22.6 µM in the data set with K562 [1], 6.96 µM in data set [2] and 1.32 µM in data set [3].
Turning to `Cc1ccc(-c2nnc(-c3cccnc3)o2)cc1Nc1nccc(-c2cccnc2)n1`, the IC50 (with K562 [1]; in data set [2]; in data set [3]) was more than 30 µM throughout.
In the case of `CCN(CC)c1ccc(-n2cc(-c3ccc(C)c(Nc4nccc(-c5cccnc5)n4)c3)nn2)cc1`, the values for the IC50 (in the data set on K562 [1]; in data set [2]; in data set [3]) were more than 30 µM, 13.6 µM and 2.93 µM, respectively.
For `Cc1ccc(-c2cn(-c3ccc(CN4CCN(C)CC4)cc3)nn2)cc1Nc1nccc(-c2cccnc2)n1`, the IC50 was 4.7 µM with K562 [1], 6.74 µM in data set [2] and 6.16 µM in data set [3]. The CC50 in data set [5] was 4.15 µM.
`Cc1ccc(-c2cn(-c3ccc(CN4CCCCC4)cc3)nn2)cc1Nc1nccc(-c2cccnc2)n1`: the IC50 stood at 3.29 µM with K562 [1], 0.74 µM in data set [2] and 1.75 µM in data set [3].
Take `Cc1ccc(-c2nnc(-c3ccc(CN4CCN(C)CC4)cc3)o2)cc1Nc1nccc(-c2cccnc2)n1`: the values for the half-maximal inhibitory concentration (IC50) (in the data set with K562 [1]; in data set [2]; in data set [3]) were 4.9 µM, 0.57 µM and 1.78 µM, respectively. For the same molecule, the CC50 in data set [5] was 7.63 µM.
Regarding `C=CC(=O)NCCN1CCN(Cc2ccc(-c3nnc(-c4ccc(C)c(Nc5nccc(-c6cccnc6)n5)c4)o3)cc2C(F)(F)F)CC1`, the half-inhibitory concentration (IC50) stood at 0.6 µM in the data set with K562 [1] and 2.66 µM in data set [2].
Take `Cc1ccc(-c2nnc(-c3ccc(CN4CCN(CCO)CC4)cc3)o2)cc1Nc1nccc(-c2cccnc2)n1`: the half-maximal inhibitory concentration (IC50) came out at 4.85 µM in the data set on K562 [1], 0.81 µM in data set [2] and 4.53 µM in data set [3].
Turning to `Cc1ccc(-n2cc(CCCCO)nn2)cc1Nc1nccc(-c2cccnc2)n1`, in the data set with K562 [1], the 50% inhibitory concentration (IC50) was 11.2 µM.
Turning to `Cc1ccc(-c2nnc(-c3ccc(F)c(C(F)(F)F)c3)o2)cc1Nc1nccc(-c2cccnc2)n1`, the half-inhibitory concentration (IC50) was 29.7 µM in the data set with K562 [1], more than 30 µM in data set [2] and more than 30 µM in data set [3].
In the case of `Cc1ccc(-n2cc(-c3ccc(CN4CCN(C)CC4)c(C(F)(F)F)c3)nn2)cc1Nc1nccc(-c2cccnc2)n1`, the IC50 is 0.04 µM in the data set with K562 [1], 0.02 µM in data set [2] and 1.27 µM in data set [3]. The CC50 in data set [5] is 8.18 µM.
In the case of `COc1cc(/C=C/C(=O)CC(=O)/C=C/c2ccc(OCCN3CCN(Cc4ccc(-c5nnc(-c6ccc(C)c(Nc7nccc(-c8cccnc8)n7)c6)o5)cc4)CC3)c(OC)c2)ccc1O`, the IC50 (in the data set on K562 [1]; in data set [2]; in data set [3]) was more than 30 µM in each case.
Consider `Cc1ccc(-c2cn(-c3cc(C(F)(F)F)ccc3N3CCOCC3)nn2)cc1Nc1nccc(-c2cccnc2)n1`, for which the values for the IC50 (in the data set with K562 [1]; in data set [2]; in data set [3]) were 9.99 µM, 17.5 µM and 2.43 µM, respectively.
In the case of `Cc1ccc(NC(=O)c2ccc(CN3CCN(C)CC3)cc2)cc1Nc1nccc(-c2cccnc2)n1` [IMATINIB], the IC50 is 0.03 µM in data set [2] and 16.7 µM in data set [3]. The 50% cytotoxic concentration (CC50) in data set [5] was determined as 20.5 µM.
Consider `Cc1ccc(-n2cc(CCO)nn2)cc1Nc1nccc(-c2cccnc2)n1`, for which the IC50 in the data set with K562 [1] was found to be 10.7 µM; in data set [2], 9.1 µM; in data set [3], 6.54 µM.
As to `COc1ccc(-n2cc(-c3ccc(C)c(Nc4nccc(-c5cccnc5)n4)c3)nn2)cc1`, the concentration for half-maximal inhibition (IC50) (with K562 [1]; in data set [2]) was more than 30 µM in each case.
Regarding `Cc1ccc(-c2nnc(-c3ccc(C)c(C(F)(F)F)c3)o2)cc1Nc1nccc(-c2cccnc2)n1`, the IC50 (with K562 [1]; in data set [2]; in data set [3]) was more than 30 µM in each case.
Regarding `Cc1ccc(-c2nnc(-c3ccc(CN4CCN(CCO)CC4)c(C(F)(F)F)c3)o2)cc1Nc1nccc(-c2cccnc2)n1`, the values for the IC50 (with K562 [1]; in data set [2]; in data set [3]) were 1.81 µM, 0.39 µM and 0.98 µM, respectively.
In the case of `Cc1ccc(-n2cc(-c3ccc(CN4CCN(C)CC4)cc3)nn2)cc1Nc1nccc(-c2cccnc2)n1`, the results for the 50% inhibitory concentration (IC50) in the data set on K562 [6] and in the data set with K562 [1] were 0.89 µM and 0.79 µM, respectively. Further, in data set [5], the cytotoxic concentration (CC50) came out at 14.9 µM.
On to `Cc1ccc(-c2nnc(-c3ccc(CN4CCN(CCN)CC4)c(C(F)(F)F)c3)o2)cc1Nc1nccc(-c2cccnc2)n1`, for which the IC50 in the data set with K562 [1] turned out to be 0.3 µM; in data set [2], 0.02 µM; in data set [3] it was 0.48 µM. In addition, in data set [4], the “Ratio IC50” value amounted to 30.
Consider `Cc1ccc(-c2cn(-c3ccc(N4CCOCC4)cc3)nn2)cc1Nc1nccc(-c2cccnc2)n1`, for which the IC50 in the data set with K562 [1] was 23.4 µM; in data set [2], more than 30 µM; in data set [3], 5.28 µM.
For the molecule `Cc1nnc(-c2ccc(C)c(Nc3nccc(-c4cccnc4)n3)c2)o1`, the 50% inhibitory concentration (IC50) in the data set on K562 [1] is more than 30 µM; in data set [2] it was more than 30 µM; in data set [3] it was 18 µM.

Values taken from ChEMBL document CHEMBL3763114, “Syntheses and biological evaluation of 1,2,3-triazole and 1,3,4-oxadiazole derivatives of imatinib” (Bioorg Med Chem Lett, 2016).
